The text below walks through data of ChEMBL document CHEMBL4049439, “Synthesis and Characterization of Tetrahydropyran-Based Bacterial Topoisomerase Inhibitors with Antibacterial Activity against Gram-Negative Bacteria” (J Med Chem, 2017).

Each structure is given as a SMILES string. In brackets after ≈: the same amount, converted by molar mass. Activity calls are given as the source filed them. No cut-off for these calls is given here. Bounds are passed on as bounds.

A short description of series [1]: Ratio of AUC in NMRI mouse to MIC for methicillin-sensitive Staphylococcus aureus A-1178 infected in cyclophosphamide-induced neutropenic NMRI mouse model at 40 mg/kg/day.
Series [2] in a line: Clearance in Wistar rat at 10 mg/kg, iv by LC-MS/MS analysis. The class given is ADME, organism-based. Particulars: in vivo. An outline of the steps: (§1)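 Rats dosed iv at 10 mg/kg or 1 mg/kg. Dose-normalized AUC (μg·h/(mL·dose)) and its unbound counterpart derived via fraction unbound. Clearance, unbound clearance, Vdss and half-life also derived.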
The test system of series [3] is Escherichia coli. The series can be described thus: Antibacterial activity against Escherichia coli MG1655 harboring AcrAB deletion mutant by CLSI broth microdilution method. The class given is functional. The note with it: K-12 substr. MG1655. Summed up:
(§2)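 MIC (μg/mL) measured against engineered derivatives of E. coli MG1655. ΔrfaC has truncated LPS (raised permeability). ΔtolC lacks the outer-membrane TolC efflux component. ΔacrAB lacks the AcrAB efflux system of the cytoplasmic membrane.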
In general terms: In broth dilution the organism is exposed to a series of concentrations in liquid medium.

A further series has as its system Pseudomonas aeruginosa. The series can be described thus: Antibacterial activity against fluoroquinolone/carbapenem-resistant Pseudomonas aeruginosa by CLSI broth microdilution method. The class given is functional.
Series [4] is described as follows: Fraction unbound in Wistar rat plasma at 10 mg/kg, iv by rapid equilibrium dialysis. The class given is ADME, organism-based. An outline of the steps: as §1
Series [5] in a line: Volume of distribution at steady state in NMRI mouse at 10 mg/kg, iv by LC-MS/MS analysis. The class given is ADME, organism-based. The note with it: in vivo, read-out: Vdss. An outline of the steps:
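Mice received a single dose of 10 mg/kg intravenously, or 120 mg/kg subcutaneously for one compound. Clearance, Vdss, half-life, unbound fraction and dose-normalized AUC were derived from plasma exposure.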

The nature of series [6]: Cardiotoxicity against human induced pluripotent stem cell-derived cardiomyocytes assessed as total drug concentration causing effect on spontaneous rhythm after 5 to 60 mins by Fluo-4 dye based fluorescence assay. The class given is toxicity. Particulars: cardiac muscle cell. Summed up: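 Spontaneous beating rhythm of human iPSC-derived cardiomyocytes monitored. Reported value is the lowest active concentration, free or total. Free/total conversion corrected for 20% serum in the test solution.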

Series [7] in a line: Terminal half-life in NMRI mouse at 10 mg/kg, iv by LC-MS/MS analysis. The class given is ADME, organism-based. Particulars: in vivo, read-out: beta t1/2 (converted). Summed up: (§3)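 Mice dosed iv at 10 mg/kg or sc at 120 mg/kg. AUC normalized to dose (μg·h/(mL·dose)). Unbound AUC derived using fraction unbound. Clearance, Vdss and terminal half-life also derived.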
Series [8] can be described thus: Inhibition of wild-type Acinetobacter baumannii DNA gyrase supercoiling activity using relaxed pBR322 DNA as substrate by ethidium bromide based agarose gel electrophoresis.
Series [9] is described as follows: Fraction unbound in NMRI mouse at 10 mg/kg, iv by rapid equilibrium dialysis. The class given is ADME, organism-based. Particulars: plasma. An outline of the steps: as §3
(In equilibrium dialysis only unbound substance equilibrates across the membrane.)

In the next series the test system is Staphylococcus aureus. Briefly: Antibacterial activity against methicillin-sensitive Staphylococcus aureus A-1178 infected in cyclophosphamide-induced neutropenic NMRI mouse model assessed as log reduction in colony forming units in thighs at 40 mg/kg, sc treated 2 hrs post infection measured 22 hrs post dose. The class given is functional. An outline of the steps: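 Neutropenic mouse thigh model infected with a methicillin-sensitive S. aureus strain, subcutaneous dosing. Thigh CFU measured 24 h post-infection (22 h post-treatment). Net log reduction given against CFU at treatment start.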

The subject of series [10] is Escherichia coli. The series can be described thus: Antibacterial activity against Escherichia coli MG1655 harboring rfac deletion mutant by CLSI broth microdilution method. The class given is functional. The note with it: K-12 substr. MG1655. Summed up:
as §2

The next series has as its system Acinetobacter baumannii. Briefly: Antibacterial activity against multi-drug resistant Acinetobacter baumannii by CLSI broth microdilution method. The class given is functional.
The test system of series [11] is Escherichia coli. Briefly: Ratio of MIC for wild-type Escherichia coli MG1655 to MIC for Escherichia coli MG1655 harboring AcrAB deletion mutant. The class given is functional, K-12 substr. MG1655. An outline of the steps:
(§4)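 Fold change in MIC for each MG1655 derivative (ΔacrAB, ΔrfaC, ΔtolC) relative to the MIC measured on wild-type E. coli MG1655, with both MICs in μg/mL.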

Series [12] relates to Escherichia coli. The series can be described thus: Antibacterial activity against wild-type Escherichia coli MG1655 by CLSI broth microdilution method. The class given is functional. Particulars: K-12 substr. MG1655. An outline of the steps:
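MIC (μg/mL) determined on wild-type E. coli MG1655, the parent of isogenic strains with truncated LPS or deleted TolC or AcrAB efflux.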

Series [13] deals with Escherichia coli. The series can be described thus: Ratio of MIC for wild-type Escherichia coli MG1655 to MIC for Escherichia coli MG1655 harboring tolC deletion mutant. The class given is functional, K-12 substr. MG1655. An outline of the steps:
as §4

A further series relates to Rattus norvegicus. Briefly: Dose normalized AUC in Wistar rat at 10 mg/kg, iv by LC-MS/MS analysis. The class given is ADME, organism-based. The note with it: in vivo. An outline of the steps: as §1
The nature of series [14]: Terminal half-life in Wistar rat at 10 mg/kg, iv by LC-MS/MS analysis. The class given is ADME, organism-based. The note with it: in vivo, read-out: beta t1/2 (converted). Summed up:
as §1

A short description of series [15]: Solubility of the compound at pH 1 to 9. The class given is physicochemical. The note with it: buffer.
For series [16], the system named is Escherichia coli. The series can be described thus: Ratio of MIC for wild-type Escherichia coli MG1655 to MIC for Escherichia coli MG1655 harboring rfac deletion mutant. The class given is functional, K-12 substr. MG1655. Summed up: as §4
In series [17] the test system is Escherichia coli. Briefly: Antibacterial activity against Escherichia coli MG1655 harboring tolC deletion mutant by CLSI broth microdilution method. The note with it: K-12 substr. MG1655. The class given is functional. An outline of the steps:
as §2

The test system of series [18] is Mus musculus. Briefly: Dose normalized unbound AUC in NMRI mouse at 10 mg/kg, iv by LC-MS/MS analysis. The class given is ADME, organism-based. The note with it: in vivo. Summed up:
as §3

A short description of series [19]: Terminal half-life in NMRI mouse at 120 mg/kg, sc by LC-MS/MS analysis. The class given is ADME, organism-based. The note with it: in vivo, read-out: beta t1/2 (converted). Summed up:
as §3

Series [20] in a line: Fraction unbound in NMRI mouse plasma at 120 mg/kg, sc by rapid equilibrium dialysis. The class given is ADME, organism-based. Summed up: as §3
A short description of series [21]: Apparent clearance in NMRI mouse at 120 mg/kg, sc by LC-MS/MS analysis. Particulars: in vivo. The class given is ADME, organism-based. Summed up:
as §3

The subject of series [22] is Escherichia coli. The series can be described thus: Antibacterial activity against Escherichia coli ATCC 25922 infected in cyclophosphamide-induced neutropenic NMRI mouse model assessed as reduction in colony forming units in thighs at 120 mg/kg, sc treated 2 hrs post infection measured 5.5 hrs post dose. The class given is functional, organism-based. An outline of the steps: (§5)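 Neutropenic murine thigh infection with an E. coli strain, compound given subcutaneously. Thigh CFU counted 7.5 h post-infection (5.5 h post-treatment). Net change expressed relative to CFU at treatment start.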

Series [23] relates to Mus musculus. Briefly: Dose normalized AUC in NMRI mouse at 120 mg/kg, sc by LC-MS/MS analysis. The class given is ADME, organism-based. The note with it: in vivo. Summed up:
as §3

Series [24] deals with Escherichia coli. The series can be described thus: Antibacterial activity against Escherichia coli ATCC 25922 by CLSI broth microdilution method. The class given is functional.
Series [25] is described as follows: Clearance in dog at 1 mg/kg, iv by LC-MS/MS analysis. Particulars: in vivo. The class given is ADME, organism-based, Canis lupus familiaris. An outline of the steps: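 Dogs given 1 mg/kg iv. Clearance (mL/min/kg) and half-life (h) derived from plasma profiles.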
The subject of series [26] is Mus musculus. The series can be described thus: Dose normalized unbound AUC in NMRI mouse at 120 mg/kg, sc by LC-MS/MS analysis. The class given is ADME, organism-based. Particulars: in vivo. Summed up: as §3
The subject of series [27] is Escherichia coli. The series can be described thus: Antibacterial activity against Escherichia coli ATCC 25922 infected in cyclophosphamide-induced neutropenic NMRI mouse model assessed as log reduction in colony forming units in thighs at 360 mg/kg, sc treated 2 hrs post infection measured 5.5 hrs post dose. The class given is functional. Summed up:
as §5

As a reminder, the clearance is the volume of plasma or blood freed of the substance per unit of time. Low values mean inefficient removal, high ones efficient removal. Broadly, the MIC is the lowest concentration that inhibits growth of the organism. High values mean a less susceptible organism, low ones a more susceptible organism. By fraction unbound is commonly meant the share of the substance not bound to proteins or other matrix. As a reminder, the IC50 is the concentration at which inhibition is half-maximal. A low value points to higher potency. In general, solubility refers to how much of the substance goes into solution per volume. A higher solubility goes with a readily soluble substance. In general, CL/F refers to the apparent clearance, not corrected for the fraction that reaches the circulation.

Regarding `COc1ccc2ncc(F)c(C[C@H](N)[C@@H]3CC[C@@H](NCc4ccc5c(n4)NC(=O)CO5)CO3)c2n1`, the RatioAUC/MIC in series [1] is 23.5. In addition, in series [2], the clearance is 86 mL/min/kg. Besides, the MIC against Escherichia coli [3] was 0.008 µg/mL (≈ 0.0166 µM); against Pseudomonas aeruginosa, 1 to 2 µg/mL (≈ 2.07 to 4.14 µM); in the series on Escherichia coli [10] it was 0.031 µg/mL (≈ 0.0642 µM); in the series on Acinetobacter baumannii, 0.125 to 4 µg/mL (≈ 0.259 to 8.29 µM); against Escherichia coli [12], 0.063 µg/mL (≈ 0.131 µM); against Escherichia coli [17], 0.008 µg/mL (≈ 0.0166 µM). The fraction unbound in series [4] and in series [9] was 0.15 in each case. For the same molecule, the Vd in series [5] stood at 12.3 L/kg. Also, in series [6], the Drug uptake came out at 0.5 µM. The values for the half-life in series [7] and in [14] were 5.6 h and 8.8 h, respectively. In addition, the 50% inhibitory concentration (IC50) in [8] is 125 nM. For the same molecule, in the series with Staphylococcus aureus, the Activity was >2.5 log10CFU. The Ratio in the series on Escherichia coli [11] was 8; in the series with Escherichia coli [13] it was 8; in the series on Escherichia coli [16], 2. The AUC/dose in the series on Rattus norvegicus turned out to be 194 µg·h/mL. Besides, the solubility in series [15] was > 100 µg/mL. The fAUC/dose in the series on Mus musculus [18] is 35.4 µg·h/mL.
`COc1ccc2ccc(=O)n(C[C@H](N)[C@@H]3CC[C@@H](NCc4ccc5c(n4)NC(=O)CO5)CO3)c2n1`: the clearance in series [2] worked out at 110 mL/min/kg; in [25] it was 45 mL/min/kg. For the same molecule, the values for the half-life in series [19] and in [14] were 5.2 h and 9.1 h, respectively. In addition, the fraction unbound in series [20] stood at 0.369; in series [4], 0.236. In addition, the MIC was 1 to 2 µg/mL (≈ 2.08 to 4.16 µM) in the series with Pseudomonas aeruginosa, 0.25 µg/mL (≈ 0.52 µM) against Escherichia coli [24] and 1 to 16 µg/mL (≈ 2.08 to 33.3 µM) against Acinetobacter baumannii. Besides, the CL/F in series [21] was 86 mL/min/kg. The Drug uptake in [6] lay within 0.31 to 0.93 µM. This molecule also came in with an IC50 in [8] of 125 nM. Moreover, the outcome with Escherichia coli [22] was inactive. Moreover, the AUC/dose in the series with Mus musculus [23] turned out to be 186 µg·h/mL; with Rattus norvegicus, 145 µg·h/mL. In the series on Mus musculus [26], this molecule showed a fAUC/dose of 68.6 µg·h/mL. Besides, in the series with Escherichia coli [27], the Activity is reported as 2 log10CFU.
